Results published in ChEMBL document CHEMBL1138289, “Synthesis and biological evaluation of fluorescent leishmanicidal analogues of hexadecylphosphocholine (miltefosine) as probes of antiparasite mechanisms” (J Med Chem, 2007).

How the values were obtained:
Leishmania pifanoi = experiment: Antileishmanial activity against miltefosine-sensitive Leishmania pifanoi MHOM/VE/60/Ltrod amastigotes by MTT assay; type: functional; settings: read-out: LD50 (the source's name)
How it was run: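 Axenic amastigotes from late exponential phase, washed twice, seeded at 2 × 10^6 parasites mL-1 in growth medium with compound for 120 h at 32 °C. Then washed in Hanks+Glc, given 0.5 mg mL-1 MTT for 2 h at 32 °C, SDS 10% overnight at 37 °C, absorbance 595 nm. Triplicates, repeated at least twice; LD50 (50% proliferation inhibition) with SE.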

Leishmania donovani [1] = experiment: Antileishmanial activity against miltefosine-resistant Leishmania donovani MHOM/ET/67/L82R40 promastigotes by MTT assay; type: functional; settings: read-out: LD50 (the source's name)
How it was run: (§1)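 Promastigotes from late exponential phase, washed twice, seeded at 2 × 10^6 parasites mL-1 in RPMI with 10% heat-inactivated FCS and 2 mM glutamine, exposed to compound 72 h at 26 °C. Washed in Hanks+Glc, MTT 0.5 mg mL-1 for 2 h at 26 °C, formazan dissolved in 10% SDS overnight at 37 °C, A595. Triplicates, two or more experiments; LD50 with SE.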

Leishmania donovani [2] = experiment: Antileishmanial activity against miltefosine-sensitive Leishmania donovani MHOM/ET/67/L82 promastigotes by MTT assay; type: functional; settings: read-out: LD50 (the source's name); how it was run: as §1
Leishmania donovani [3] = experiment: Drug level per mg of protein in miltefosine-sensitive Leishmania donovani promastigotes at 15 uM after 2 hrs; type: ADME, organism-based; settings: in vivo
How it was run: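 Late-exponential L. donovani promastigotes (MHOM/ET/67/L82) washed twice in Hanks+Glc, resuspended at 1.5 × 10^7 parasites mL-1 in the same medium with the analogue, incubated 2 h at 26 °C to reach steady intracellular accumulation. Analogue extracted and quantified by HPLC against calibration plots; expressed per mg protein.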

Leishmania donovani [4] = experiment: Intracellular drug concentration in miltefosine-sensitive Leishmania donovani promastigotes at 7.5 uM after 2 hrs; settings: in vivo

Row | SMILES | LC50 (Leishmania pifanoi) [µM] | LC50 (Leishmania donovani [1]) [µM] | LC50 (Leishmania donovani [2]) [µM] | Drug uptake (Leishmania donovani [3]) [nmol/mg] | Intracellular concentration (Leishmania donovani [4]) [mM]
1 | C[N+](C)(C)CCOP(=O)([O-])OCCCCC/C=C/C=C/C=C/C=C/c1ccccc1 | 26 | > 60 | 28.6 | – | –
2 | C[N+](C)(C)CCOP(=O)([O-])OCCCCCC#C/C=C/C=C/C=C/c1ccccc1 | 26.5 | > 60 | 29.6 | 7.6 | 0.7
3 | OCCCCCC#C/C=C/C=C/C=C/c1ccccc1 | > 150 | > 150 | > 150 | – | –
4 | COC(COCCCCCCC/C=C/C=C/C=C/C=C/c1ccccc1)COP(=O)([O-])OCC[N+](C)(C)C (racemic) | 22.5 | > 60 | 9 | – | –
5 | CCCCCCCCCCCCCCCCOP(=O)([O-])OCC[N+](C)(C)C [MILTEFOSINE] | 26.3 | > 60 | 12.5 | – | –
